Each structure is given as a SMILES string.
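Further: active if original authors judged signal statistically different from baseline.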

In the first assay the target is T1, UniProt Q8VGW5.
T1 sequence (whole entry): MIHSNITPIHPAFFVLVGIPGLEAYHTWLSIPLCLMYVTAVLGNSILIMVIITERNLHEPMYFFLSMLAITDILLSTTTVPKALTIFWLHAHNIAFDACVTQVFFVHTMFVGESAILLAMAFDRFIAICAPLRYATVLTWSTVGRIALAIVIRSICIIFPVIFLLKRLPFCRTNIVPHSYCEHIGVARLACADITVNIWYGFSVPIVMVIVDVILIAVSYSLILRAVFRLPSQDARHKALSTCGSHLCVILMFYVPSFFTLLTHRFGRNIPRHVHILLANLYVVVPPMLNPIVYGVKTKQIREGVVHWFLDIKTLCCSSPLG
The settings on record: stereoisomer not certain. A digest of the protocol: (§1)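 Each receptor–molecule pair is labelled responsive or non-responsive (inactive) according to whether the original authors judged the measured signal statistically different from baseline. The data were taken from the main text and supplementary material of published papers and checked for typos and inconsistencies. Assay methods differed by source, with transient luciferase assays in mammalian cell lines being common.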
Consider `O=C([O-])CCCCCCCC(=O)[O-].[H+].[H+]`, for which the “odorant receptor agonist call” value was “inactive”. Same read-out and setting: as for `CCCCC=O`, the entry is “active”; as for `CCCCCCCC(=O)[O-].[H+]`, “inactive”; as for `CCCC(C)=O`, “inactive”. On the same count and under the same terms, the result for `CCCCCCC(=O)[O-].[H+]` reads “inactive”.

The target in the next assay is T2, UniProt Q8VGX3.
T2 sequence (whole entry): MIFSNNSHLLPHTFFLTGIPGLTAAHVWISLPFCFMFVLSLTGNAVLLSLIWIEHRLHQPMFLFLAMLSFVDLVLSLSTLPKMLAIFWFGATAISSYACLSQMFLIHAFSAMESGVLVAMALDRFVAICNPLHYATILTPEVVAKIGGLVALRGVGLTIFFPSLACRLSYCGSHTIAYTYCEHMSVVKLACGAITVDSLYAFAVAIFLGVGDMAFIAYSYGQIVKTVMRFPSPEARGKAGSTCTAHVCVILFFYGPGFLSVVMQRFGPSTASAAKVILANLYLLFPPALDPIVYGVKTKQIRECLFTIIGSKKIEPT
The settings on record: stereoisomer not certain. A digest of the protocol:
as §1
`C=C(C)C1CCC(C)C(=O)C1` (centres undefined): the “odorant receptor agonist call” value was “inactive”.

Turning to `CC(=O)OCCc1ccccc1`, the “odorant receptor agonist call” value is “inactive”. Same read-out and setting: as for `C1CCOCC1`, the entry is “inactive”. On the same count and under the same terms, the result for `O=C([O-])CCCCCCCC(=O)[O-].[H+].[H+]` reads “inactive”. Consider `OCC=Cc1ccccc1`, for which the “odorant receptor agonist call” value was “inactive”. As to `CCCCC=O`, the “odorant receptor agonist call” value is “inactive”. On the same count and under the same terms, as for `C=CC(=O)CCCCC`, the entry is “inactive”; as for `CCCCCCC=CC=O`, “inactive”; as for `C=C(C)C1CC=C(C)CC1` (centres undefined), “active”. Still for that read-out and setting: as for `CC1CC=CCCCCCCCCCC(=O)C1` (centres undefined), the entry is “inactive”. The same measure, in the same setting: the result for `C=C(C)C1CCC2(C)OC2C1` (centres undefined) reads “inactive”. On to `CC(C)=CCCC(C)CCO` (centres undefined), for which the “odorant receptor agonist call” value was “inactive”. `COc1nccnc1C(C)C`: the “odorant receptor agonist call” value was “inactive”. The same measure, in the same setting: the result for `O=C1Cc2ccccc2O1` reads “inactive”; that for `CC(C)=C1CCC(C)CC1=O` (centres undefined), “inactive”; that for `COc1ccccc1`, “inactive”.

As for `CCc1ccc(O)cc1`, the “odorant receptor agonist call” value was “inactive”. The same measure, in the same setting: the result for `CSSSC` reads “inactive”; that for `CCc1ncc(C)nc1CC`, “inactive”; that for `CCCCCCCCC=CC=O`, “inactive”. The same measure, in the same setting: the result for `CSSCc1ccco1` reads “inactive”; that for `CCOC(=O)C(C)C`, “inactive”; that for `COc1cc(C(=O)O)ccc1O`, “inactive”. Same read-out and setting: as for `Cc1ccc(C(C)C)cc1`, the entry is “inactive”; as for `C=CC(=C)CCC=C(C)C`, “inactive”; as for `C=C1C2CCC(C2)C1(C)C` (centres undefined), “inactive”.

A further assay addresses T3, UniProt Q8VGX5.
T3 sequence (whole entry): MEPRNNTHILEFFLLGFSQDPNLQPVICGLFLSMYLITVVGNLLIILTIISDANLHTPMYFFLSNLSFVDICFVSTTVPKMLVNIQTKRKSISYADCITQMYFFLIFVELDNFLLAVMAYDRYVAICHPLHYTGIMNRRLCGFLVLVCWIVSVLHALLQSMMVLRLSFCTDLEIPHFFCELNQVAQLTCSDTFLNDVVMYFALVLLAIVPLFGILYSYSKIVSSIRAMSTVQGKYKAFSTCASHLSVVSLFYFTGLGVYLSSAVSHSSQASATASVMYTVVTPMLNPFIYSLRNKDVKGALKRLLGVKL
The settings on record: stereoisomer not certain. In short, it runs like this:
as §1
As for `C=C(C)C1CCC(C)C(=O)C1` (centres undefined), the “odorant receptor agonist call” value is “active”.

With `CCC(C(=O)O)c1ccccc1` (centres undefined), the “odorant receptor agonist call” value is “inactive”. The same measure, in the same setting: the result for `CC(=O)OCCc1ccccc1` reads “inactive”. Same read-out and setting: the result for `C1CCOCC1` reads “inactive”.

As for `O=c1ccc2ccccc2o1`, the “odorant receptor agonist call” value was “active”.

On to `O=C([O-])CCCCCCCC(=O)[O-].[H+].[H+]`, for which the “odorant receptor agonist call” value was “inactive”. Same read-out and setting: as for `CCCCCO`, the entry is “inactive”; as for `OCC=Cc1ccccc1`, “inactive”. Turning to `CCCCC=O`, the “odorant receptor agonist call” value was “inactive”. On the same count and under the same terms, the result for `CCCCCCCC(=O)[O-].[H+]` reads “inactive”. Same read-out and setting: the result for `C=CC(=O)CCCCC` reads “inactive”. Still for that read-out and setting: as for `CCCCCCC=CC=O`, the entry is “inactive”; as for `CCCC(C)=O`, “inactive”.

For the compound `C=C(C)C1CC=C(C)CC1` (centres undefined), the “odorant receptor agonist call” value is “inactive”.

Consider `CC1CC=CCCCCCCCCCC(=O)C1` (centres undefined), for which the “odorant receptor agonist call” value was “inactive”. In the case of `C=C(C)C1CCC2(C)OC2C1` (centres undefined), the “odorant receptor agonist call” value was “inactive”. The same measure, in the same setting: the result for `CC(C)=CCCC(C)CCO` (centres undefined) reads “inactive”; that for `COc1nccnc1C(C)C`, “inactive”. Still for that read-out and setting: as for `O=C1Cc2ccccc2O1`, the entry is “active”. Same read-out and setting: as for `CC(C)=C1CCC(C)CC1=O` (centres undefined), the entry is “active”; as for `COc1ccccc1`, “inactive”. For the compound `CCc1ccc(O)cc1`, the “odorant receptor agonist call” value is “inactive”. On the same count and under the same terms, as for `CSSSC`, the entry is “inactive”; as for `CCc1ncc(C)nc1CC`, “inactive”; as for `CCCCCCCCC=CC=O`, “inactive”. Turning to `CSSCc1ccco1`, the “odorant receptor agonist call” value was “inactive”.

Regarding `CCOC(=O)C(C)C`, the “odorant receptor agonist call” value was “inactive”. Take `COc1cc(C(=O)O)ccc1O`: the “odorant receptor agonist call” value was “inactive”. Same read-out and setting: as for `Cc1ccc(C(C)C)cc1`, the entry is “inactive”. On the same count and under the same terms, as for `CCCCCCC(=O)[O-].[H+]`, the entry is “inactive”; as for `C=CC(=C)CCC=C(C)C`, “inactive”; as for `C=C1C2CCC(C2)C1(C)C` (centres undefined), “inactive”. On the same count and under the same terms, as for `CCCCOC(=O)C(C)OC(=O)CCC` (centres undefined), the entry is “inactive”.

These data come from the M2OR odorant receptor database.
